For orientation: MIC means the least concentration at which growth counts as inhibited.

In brackets after ≈: the same amount, converted by molar mass.

Here are results for three compounds from ChEMBL document CHEMBL1152988, “Mutated response regulator graR is responsible for phenotypic conversion of Staphylococcus aureus from heterogeneous vancomycin-intermediate resistance to vancomycin-intermediate resistance” (2008).

Experiment [1] concerns Staphylococcus aureus. The experiment can be described thus: Antibacterial activity against vancomycin-susceptible Staphylococcus aureus N315 harboring mutated graR gene after 48 hrs by agar dilution method. Format: functional. The note with it: N315, 48 h. The gist of the method:
(§1)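 Host carries shuttle vector pYT3, either empty or carrying PCR-cloned graR (SA0614) from N315 (intact) or Mu50 (N197S mutant), introduced by electroporation and sequence-verified. MICs were determined by agar dilution per CLSI, with vancomycin MIC in BHI agar. Glycopeptides and daptomycin were tested at 1-mg/liter linear steps, oxacillin by twofold dilutions. Plates were read at 24 h and 48 h.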
In general terms: In agar dilution, organisms are placed on agar that contains the substance at set levels.

In experiment [2] the test system is Staphylococcus aureus. Kind of experiment: Antibacterial activity against vancomycin-susceptible Staphylococcus aureus N315 harboring intact graR gene after 48 hrs by agar dilution method. Format: functional. To be noted: N315, 48 h. In short, it runs like this:
as §1

Experiment [3] has as its system Staphylococcus aureus. The experiment can be described thus: Antibacterial activity against graSR gene knockout vancomycin-susceptible Staphylococcus aureus N315 after 48 hrs by agar dilution method. Format: functional. The note with it: N315, 48 h. In short, it runs like this: (§2)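 Agar dilution MICs per CLSI, with vancomycin MIC in BHI agar. Vancomycin, teicoplanin and daptomycin were tested at linear 1-mg/liter concentration steps; oxacillin was tested by twofold dilutions. Plates were read at 24 h and again at 48 h so a slow-growing resistant subpopulation would not be missed. graSR-null mutants were made by allelic exchange, replacing graSR with a cat cassette.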

The test system of experiment [4] is Staphylococcus aureus. Kind of experiment: Antibacterial activity against heterogeneous vancomycin-intermediate Staphylococcus aureus Mu3 harboring mutated graR gene after 48 hrs by agar dilution method. To be noted: Mu3, 48 h. Format: functional. The gist of the method: as §1
Experiment [5] has as its system Staphylococcus aureus. The experiment can be described thus: Antibacterial activity against heterogeneous vancomycin-intermediate Staphylococcus aureus Mu3 harboring shuttle vector pYT3 after 24 hrs by agar dilution method. Format: functional. The note with it: Mu3, 24 h. The gist of the method:
as §1

Experiment [6] deals with Staphylococcus aureus. The experiment can be described thus: Antibacterial activity against vancomycin-susceptible Staphylococcus aureus N315 after 48 hrs by agar dilution method. The note with it: N315, 48 h. Format: functional. In short, it runs like this: as §2
Experiment [7] has as its system Staphylococcus aureus. Kind of experiment: Antibacterial activity against heterogeneous vancomycin-intermediate Staphylococcus aureus Mu3 harboring shuttle vector pYT3 after 48 hrs by agar dilution method. The experiment is classed as functional. To be noted: Mu3, 48 h. In short, it runs like this:
as §1

Experiment [8] deals with Staphylococcus aureus. Kind of experiment: Antibacterial activity against vancomycin-susceptible Staphylococcus aureus N315 after 24 hrs by agar dilution method. To be noted: N315, 24 h. Format: functional. In short, it runs like this: as §2
Experiment [9] concerns Staphylococcus aureus. The experiment can be described thus: Antibacterial activity against mutated graR gene knockout heterogeneous vancomycin-intermediate Staphylococcus aureus Mu3 after 24 hrs by agar dilution method. The experiment is classed as functional. The note with it: Mu3, 24 h. The gist of the method:
as §2

Experiment [10] has as its system Staphylococcus aureus. The experiment can be described thus: Antibacterial activity against vancomycin-intermediate Staphylococcus aureus Mu50 after 24 hrs by agar dilution method. Format: functional. To be noted: Mu50, 24 h. In short, it runs like this:
as §2

Experiment [11] concerns Staphylococcus aureus. The experiment can be described thus: Antibacterial activity against graSR gene knockout vancomycin-susceptible Staphylococcus aureus N315 after 24 hrs by agar dilution method. To be noted: N315, 24 h. Format: functional. In short, it runs like this: as §2
Experiment [12] deals with Staphylococcus aureus. The experiment can be described thus: Antibacterial activity against mutated graSR gene knockout vancomycin-susceptible Staphylococcus aureus N315 after 48 hrs by agar dilution method. To be noted: N315, 48 h. The experiment is classed as functional. In short, it runs like this: as §2
Experiment [13] concerns Staphylococcus aureus. Kind of experiment: Antibacterial activity against graSR gene knockout heterogeneous vancomycin-intermediate Staphylococcus aureus Mu3 after 48 hrs by agar dilution method. The experiment is classed as functional. The note with it: Mu3, 48 h. The gist of the method: as §2
Experiment [14] concerns Staphylococcus aureus. The experiment can be described thus: Antibacterial activity against heterogeneous vancomycin-intermediate Staphylococcus aureus Mu3 harboring mutated graR gene after 24 hrs by agar dilution method. To be noted: Mu3, 24 h. Format: functional. The gist of the method: as §1
The test system of experiment [15] is Staphylococcus aureus. The experiment can be described thus: Antibacterial activity against graSR gene knockout heterogeneous vancomycin-intermediate Staphylococcus aureus Mu3 after 24 hrs by agar dilution method. The note with it: Mu3, 24 h. Format: functional. The gist of the method:
as §2

Experiment [16] concerns Staphylococcus aureus. Kind of experiment: Antibacterial activity against mutated graSR gene knockout vancomycin-susceptible Staphylococcus aureus N315 after 24 hrs by agar dilution method. The experiment is classed as functional. The note with it: N315, 24 h. In short, it runs like this:
as §2

The test system of experiment [17] is Staphylococcus aureus. Kind of experiment: Antibacterial activity against vancomycin-intermediate Staphylococcus aureus Mu50 after 48 hrs by agar dilution method. Format: functional. To be noted: Mu50, 48 h. In short, it runs like this:
as §2

Experiment [18] relates to Staphylococcus aureus. The experiment can be described thus: Antibacterial activity against heterogeneous vancomycin-intermediate Staphylococcus aureus Mu3 after 24 hrs by agar dilution method. The experiment is classed as functional. The note with it: Mu3, 24 h. The gist of the method: as §2
The test system of experiment [19] is Staphylococcus aureus. The experiment can be described thus: Antibacterial activity against mutated graR gene knockout vancomycin-susceptible Staphylococcus aureus N315 after 48 hrs by agar dilution method. The experiment is classed as functional. The note with it: N315, 48 h. In short, it runs like this: as §2
The subject of experiment [20] is Staphylococcus aureus. Kind of experiment: Antibacterial activity against vancomycin-susceptible Staphylococcus aureus N315 harboring intact graR gene after 24 hrs by agar dilution method. The experiment is classed as functional. To be noted: N315, 24 h. In short, it runs like this: as §1
Experiment [21] relates to Staphylococcus aureus. Kind of experiment: Antibacterial activity against vancomycin-susceptible Staphylococcus aureus N315 harboring shuttle vector pYT3 after 48 hrs by agar dilution method. Format: functional. The note with it: N315, 48 h. In short, it runs like this:
as §1

The subject of experiment [22] is Staphylococcus aureus. The experiment can be described thus: Antibacterial activity against heterogeneous vancomycin-intermediate Staphylococcus aureus Mu3 after 48 hrs by agar dilution method. The experiment is classed as functional. The note with it: Mu3, 48 h. The gist of the method:
as §2

Experiment [23] has as its system Staphylococcus aureus. The experiment can be described thus: Antibacterial activity against mutated graR gene knockout vancomycin-susceptible Staphylococcus aureus N315 after 24 hrs by agar dilution method. Format: functional. The note with it: N315, 24 h. The gist of the method:
as §2

In experiment [24] the test system is Staphylococcus aureus. Kind of experiment: Antibacterial activity against mutated graR gene knockout heterogeneous vancomycin-intermediate Staphylococcus aureus Mu3 after 48 hrs by agar dilution method. The experiment is classed as functional. To be noted: Mu3, 48 h. In short, it runs like this:
as §2

For experiment [25], the system named is Staphylococcus aureus. Kind of experiment: Antibacterial activity against heterogeneous vancomycin-intermediate Staphylococcus aureus Mu3 harboring intact graR gene after 24 hrs by agar dilution method. The experiment is classed as functional. To be noted: Mu3, 24 h. The gist of the method:
as §1

Experiment [26] relates to Staphylococcus aureus. Kind of experiment: Antibacterial activity against heterogeneous vancomycin-intermediate Staphylococcus aureus Mu3 harboring intact graR gene after 48 hrs by agar dilution method. The experiment is classed as functional. To be noted: Mu3, 48 h. The gist of the method:
as §1

Experiment [27] concerns Staphylococcus aureus. Kind of experiment: Antibacterial activity against vancomycin-susceptible Staphylococcus aureus N315 harboring mutated graR gene after 24 hrs by agar dilution method. Format: functional. To be noted: N315, 24 h. The gist of the method: as §1
Experiment [28] relates to Staphylococcus aureus. The experiment can be described thus: Antibacterial activity against vancomycin-susceptible Staphylococcus aureus N315 harboring shuttle vector pYT3 after 24 hrs by agar dilution method. The experiment is classed as functional. The note with it: N315, 24 h. The gist of the method:
as §1

Experiment [29] relates to Staphylococcus aureus. Kind of experiment: Antibacterial activity against vancomycin-susceptible Staphylococcus aureus N315 harboring complement system vraSR by agar dilution method.

Regarding `CCCCCCCCCC(=O)N[C@@H](Cc1c[nH]c2ccccc12)C(=O)N[C@H](CC(N)=O)C(=O)N[C@@H](CC(=O)O)C(=O)N[C@@H]1C(=O)NCC(=O)N[C@@H](CCCN)C(=O)N[C@@H](CC(=O)O)C(=O)N[C@H](C)C(=O)N[C@@H](CC(=O)O)C(=O)NCC(=O)N[C@H](CO)C(=O)N[C@@H]([C@H](C)CC(=O)O)C(=O)N[C@@H](CC(=O)c2ccccc2N)C(=O)O[C@@H]1C`, the MIC came out at 1 µg/mL (≈ 0.617 µM) in experiment [1]; 0.5 µg/mL (≈ 0.309 µM) in experiment [2]; 0.5 µg/mL (≈ 0.309 µM) in experiment [3]; 3 µg/mL (≈ 1.85 µM) in [4]; 1 µg/mL (≈ 0.617 µM) in experiment [5]; 0.5 µg/mL (≈ 0.309 µM) in experiment [6]. The minimal inhibitory concentration (MIC) was 2 µg/mL (≈ 1.23 µM) in experiment [7]; 0.5 µg/mL (≈ 0.309 µM) in [8]; 3 µg/mL (≈ 1.85 µM) in [9]; 3 µg/mL (≈ 1.85 µM) in [10]; 0.5 µg/mL (≈ 0.309 µM) in experiment [11]; 1 µg/mL (≈ 0.617 µM) in experiment [12]. Moreover, the MIC was 0.5 µg/mL (≈ 0.309 µM) in [13]; 3 µg/mL (≈ 1.85 µM) in [14]; 0.5 µg/mL (≈ 0.309 µM) in [15]; 1 µg/mL (≈ 0.617 µM) in experiment [16]; 3 µg/mL (≈ 1.85 µM) in experiment [17]; 1 µg/mL (≈ 0.617 µM) in [18]. In addition, the MIC in experiment [19] was 1 µg/mL (≈ 0.617 µM); in experiment [20], 0.5 µg/mL (≈ 0.309 µM); in [21], 0.5 µg/mL (≈ 0.309 µM); in experiment [22], 1 µg/mL (≈ 0.617 µM); in [23], 1 µg/mL (≈ 0.617 µM); in experiment [24] it was 3 µg/mL (≈ 1.85 µM). Also, the MIC turned out to be 3 µg/mL (≈ 1.85 µM) in [25], 3 µg/mL (≈ 1.85 µM) in experiment [26], 1 µg/mL (≈ 0.617 µM) in [27] and 0.5 µg/mL (≈ 0.309 µM) in experiment [28].

For `Cc1onc(-c2ccccc2)c1C(=O)N[C@@H]1C(=O)N2[C@@H]1SC(C)(C)[C@@H]2C(=O)O` [OXACILLIN], the MIC in experiment [1] is 0.25 µg/mL (≈ 0.623 µM); in [2], 1 µg/mL (≈ 2.49 µM); in experiment [3], 16 µg/mL (≈ 39.9 µM); in experiment [4], 1020 µg/mL (≈ 2550 µM); in [5], 1020 µg/mL (≈ 2550 µM); in experiment [6] it was 8 µg/mL (≈ 19.9 µM). The MIC in [7] was above 1020 µg/mL; in [8], 2 µg/mL (≈ 4.98 µM); in experiment [9], 1020 µg/mL (≈ 2550 µM); in experiment [10] it was 512 µg/mL (≈ 1280 µM); in experiment [11], 4 µg/mL (≈ 9.96 µM); in experiment [12] it was 0.5 µg/mL (≈ 1.25 µM). In addition, the MIC came to 1020 µg/mL (≈ 2550 µM) in experiment [13]; 1020 µg/mL (≈ 2550 µM) in experiment [14]; 1020 µg/mL (≈ 2550 µM) in experiment [15]; 0.5 µg/mL (≈ 1.25 µM) in experiment [16]; 512 µg/mL (≈ 1280 µM) in [17]; 1020 µg/mL (≈ 2550 µM) in experiment [18]. Moreover, the MIC in experiment [19] was 4 µg/mL (≈ 9.96 µM); in [20] it was 0.5 µg/mL (≈ 1.25 µM); in experiment [21], 4 µg/mL (≈ 9.96 µM); in experiment [22] it was above 1020 µg/mL; in [23], 2 µg/mL (≈ 4.98 µM); in experiment [24], 1020 µg/mL (≈ 2550 µM). The MIC was 1020 µg/mL (≈ 2550 µM) in [25], 1020 µg/mL (≈ 2550 µM) in experiment [26], 0.25 µg/mL (≈ 0.623 µM) in experiment [27] and 4 µg/mL (≈ 9.96 µM) in [28].

As for `CN[C@H](CC(C)C)C(=O)N[C@H]1C(=O)N[C@@H](CC(N)=O)C(=O)N[C@H]2C(=O)N[C@H]3C(=O)N[C@H](C(=O)N[C@H](C(=O)O)c4cc(O)cc(O)c4-c4cc3ccc4O)[C@H](O)c3ccc(c(Cl)c3)Oc3cc2cc(c3O[C@@H]2O[C@H](CO)[C@@H](O)[C@H](O)[C@H]2O[C@H]2C[C@](C)(N)[C@H](O)[C@H](C)O2)Oc2ccc(cc2Cl)[C@H]1O` [VANCOMYCIN], the MIC in experiment [9] was 3 µg/mL (≈ 2.07 µM); in [29] it was at least 4 µg/mL; in [17], 8 µg/mL (≈ 5.52 µM).
